Active and inactive are the calls of the source. No cut-off for these calls is given here. *1 amine or outer side, *2 acyl side, *3 side chain or, on linkers, in order; H or OH if unused. Where a SMILES comes first, the peptide text is derived from it. Bridges are numbered along the chain shown (N, C = ends). [ ]: non-standard residue; d: D form. The star is where a group is joined. dLeu(3R-OH) = CC(C)[C@@H](O[*:3])[C@@H](N[*:1])C(=O)[*:2]; Gln(3S,4R-Me2) = C[C@H]([C@H](N)C(=O)O)[C@@H](C)C(N)=O; dTyr(βR-OMe) = CO[C@H](c1ccc(O)cc1)[C@@H](N)C(=O)O; Pip(4S-Cl) = O=C(O)[C@@H]1C[C@@H](Cl)CCN1; X1 = CCC(C)/C=C(C)/C=C\C(O)C(C)(O)C(=O)*; Abu(3R-NH2) = C[C@@H](N)[C@H](N)C(=O)O; NMeT = CN[C@H](C(=O)O)[C@@H](C)O Where only a bound is given, the exact number is not on record here.

Data set [1] relates to Human immunodeficiency virus 1. Put plainly: Inhibition of HIV HXB2 in TZM-bl cells after 48 hrs by neutralization assay. The data set is classed as functional, organism-based. As to conditions: Human immunodeficiency virus 1, HXB2, TZM-bl. An outline of the steps:
(§1)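 Env-pseudotyped viral particles (HXB2, CXCR4-using; SF162, CCR5-using) added with varying inhibitor concentrations (in H2O or 20% EtOH in H2O) to TZM-bl cells (CD4, CXCR4, CCR5) after overnight plating at 37 °C. Luciferase luminescence (RLU) read after 48 h at 37 °C. Duplicate or triplicate, on at least two different days.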

The test system of data set [2] is Human immunodeficiency virus 1. In words: Inhibition of HIV SF162 in TZM-bl cells after 48 hrs by neutralization assay. Type of data set: functional, organism-based. As to conditions: Human immunodeficiency virus 1, SF162, TZM-bl. An outline of the steps: as §1
Data set [3] deals with Human immunodeficiency virus 1. In words: Inhibition of HIV LAV in BSC1 cells after 2.5 hrs by cell fusion assay. Type of data set: functional, organism-based. Particulars: Human immunodeficiency virus 1, LAV, BSC-1, 2.5 h.
A short description of data set [4]: Cytotoxicity against human TZM-bl cells after 24 hrs by MTT assay. The data set is classed as functional, cell-based. In outline:
(§2)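 MTT kit assay. Cells seeded at 2 × 10^4/well, adhered 18 h, then exposed for 3 h (fusion-assay conditions) or 24 h (neutralization-assay conditions). Medium then replaced or diluted 3-fold with fresh growth medium, followed by 72 h further culture. Viability read at A570 after MTT.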

A further data set concerns HCT-116. Put plainly: Cytotoxicity against human HCT116 cells by MTT assay. Type of data set: functional, cell-based. In outline:
as §2

A short description of data set [5]: Cytotoxicity against african green monkey BSC1 cells after 3 hrs by MTT assay. Particulars: chlorocebus aethiops, bsc-1, 3 h. Type of data set: cell-based. In outline: as §2
The next data set relates to Candida albicans. In words: Antifungal activity against Candida albicans ATCC 90027 at 5 ug per disk after 18 hrs by disk diffusion method. The data set is classed as functional. As to conditions: ATCC 90027, 18 h, read-out: IZ. In outline:
(§3)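 Modified disk diffusion. Bacteria: 500 µL of 24 h culture in 100 mL Antibiotic Medium 2 with 1% agar at 55 °C; C. albicans in Sabouraud dextrose agar at 55 °C. 10 mL seeded agar poured per dish, cooled 1 h. Compounds applied at 1–25 µg; zones of inhibition measured after 18 h at 37 °C.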

Another data set deals with Escherichia coli. In words: Antimicrobial activity against Escherichia coli ATCC 8739 at 25 ug per disk after 18 hrs by disk diffusion method. Type of data set: functional, organism-based. In outline:
as §3

A further data set deals with Pseudomonas aeruginosa. In words: Antimicrobial activity against Pseudomonas aeruginosa ATCC 15442 at 25 ug per disk after 18 hrs by disk diffusion method. Type of data set: functional, organism-based. In outline:
as §3

In another data set the test system is Staphylococcus aureus. Put plainly: Antimicrobial activity against Staphylococcus aureus ATCC 25923 at 25 ug per disk after 18 hrs by disk diffusion method. The data set is classed as functional, organism-based. An outline of the steps: as §3
Data set [6] concerns Bacillus subtilis. Put plainly: Antimicrobial activity against Bacillus subtilis ATCC 49343 at 5 ug per disk after 18 hrs by disk diffusion method. Type of data set: functional, organism-based. In outline: as §3
The subject of data set [7] is Bacillus subtilis. Put plainly: Antimicrobial activity against Bacillus subtilis ATCC 49343 at 1 ug per disk after 18 hrs by disk diffusion method. Type of data set: functional. Particulars: ATCC 49343, 18 h, read-out: IZ. In outline: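 Modified disk diffusion: 24 h bacterial culture seeded (500 µL per 100 mL) into Antibiotic Medium 2 with 1% agar at 55 °C, 10 mL poured into square dishes, cooled 1 h. Compound applied to disks (1–25 µg range tested); chloramphenicol 10 µg disk as control. Incubated 37 °C, 18 h; inhibition zone diameters measured.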

For the compound `CCC(C)/C=C(C)/C=C\C(O)C(C)(O)C(=O)NCC(=O)N[C@H](C(=O)N[C@H](C(=O)N[C@H](C(=O)N[C@H]1C(=O)N[C@H](COC)C(=O)NCC(=O)N[C@@H](C)C(=O)N(C)[C@@H]([C@@H](C)O)C(=O)N[C@H]([C@H](OC)c2ccc(O[C@@H]3O[C@@H](C)[C@H](O)[C@@H](O)[C@H]3O)cc2)C(=O)N2CC[C@H](Cl)C[C@H]2C(=O)O[C@@H]1C(C)C)[C@@H](C)[C@@H](C)C(N)=O)[C@@H](C)N)[C@@H](C)O` (stereo not given in full) [MIRABAMIDE A], the IC50 was determined as 140 nM in [1]; 400 nM in [2]; 41 nM in [3]; 1800 nM in data set [4]; 2220 nM in the data set with HCT-116. The Activity result in [5] was “Non-toxic”. For the same compound, in the data set with Candida albicans, the zone of inhibition at 5 µg/disc amounted to 9 mm. Moreover, the outcome in the data set on Escherichia coli, with Pseudomonas aeruginosa and with Staphylococcus aureus was inactive. The outcome in the data set on Bacillus subtilis [6] was Active.

In the case of `C/C=C(\NC(=O)[C@@H](NC(=O)CNC(=O)C(C)(O)C(O)/C=C\C(C)=C\C(C)CC)[C@@H](C)O)C(=O)N[C@H](C(=O)N[C@H]1C(=O)N[C@H](COC)C(=O)NCC(=O)N[C@@H](C)C(=O)N(C)[C@@H]([C@@H](C)O)C(=O)N[C@H]([C@H](OC)c2ccc(O[C@@H]3O[C@@H](C)[C@H](O)[C@@H](O)[C@H]3O)cc2)C(=O)N2CC[C@H](Cl)C[C@H]2C(=O)O[C@@H]1C(C)C)[C@@H](C)[C@@H](C)C(N)=O` (stereo not given in full) [MIRABAMIDE B], the values for the 50% inhibitory concentration (IC50) in data set [1], in data set [2] and in data set [3] were above 50000 nM, above 50000 nM and above 10000 nM, respectively. The Activity result in data set [5] is “Non-toxic”. The zone of inhibition at 5 µg/disc in the data set with Candida albicans stood at 9 mm. In addition, the result with Escherichia coli, in the data set on Pseudomonas aeruginosa and with Staphylococcus aureus was inactive. In the data set with Bacillus subtilis [6], the outcome was Active.

In the case of `CCC(C)/C=C(C)/C=C\C(O)C(C)(O)C(=O)NCC(=O)N[C@H](C(=O)N[C@H](C(=O)N[C@H](C(=O)N[C@H]1C(=O)N[C@H](COC)C(=O)NCC(=O)N[C@@H](C)C(=O)N(C)[C@@H]([C@@H](C)O)C(=O)N[C@H]([C@H](OC)c2ccc(O)cc2)C(=O)N2CC[C@H](Cl)C[C@H]2C(=O)O[C@@H]1C(C)C)[C@@H](C)[C@@H](C)C(N)=O)[C@@H](C)N)[C@@H](C)O` (stereo partly drawn) [MIRABAMIDE C] (X1-GT[Abu(3R-NH2)][Gln(3S,4R-Me2)][dLeu(3R-OH)][dS](Me)GA[NMeT][dTyr(βR-OMe)][Pip(4S-Cl)]; ester 5-C), the IC50 in [1] was determined as 144 nM; in [2], 1010 nM; in data set [3], 1300 nM; in data set [4] it was 2200 nM. In addition, the Activity result in [5] was “Non-toxic”. For the same compound, the zone of inhibition at 1 µg/disc in the data set on Bacillus subtilis [7] came out at 9 mm. The zone of inhibition at 5 µg/disc with Candida albicans is 9 mm. The result in the data set on Escherichia coli, in the data set on Pseudomonas aeruginosa and with Staphylococcus aureus was inactive.

With `CCC(C)/C=C(C)/C=C\C(O)C(C)(O)C(=O)NCC(=O)N[C@H](C(=O)N[C@H](C(=O)N[C@H](C(=O)N[C@H]1C(=O)N[C@H](COC)C(=O)NCC(=O)N[C@@H](C)C(=O)N(C)[C@@H]([C@@H](C)O)C(=O)N[C@H]([C@H](OC)c2ccc(O[C@@H]3O[C@@H](C)[C@H](O)[C@@H](O)[C@H]3O)cc2)C(=O)N2CCCC[C@H]2C(=O)O[C@@H]1C(C)C)[C@@H](C)[C@@H](C)C(N)=O)[C@@H](C)N)[C@@H](C)O` (stereo not given in full) [MIRABAMIDE D], the 50% inhibitory concentration (IC50) was 189 nM in [1], 1310 nM in data set [2], 3900 nM in [3] and 3900 nM in data set [4]. The Activity result in data set [5] was “Non-toxic”. Besides, the zone of inhibition at 1 µg/disc in the data set on Bacillus subtilis [7] stood at 9 mm. For the same compound, the outcome with Escherichia coli, in the data set on Pseudomonas aeruginosa and in the data set with Staphylococcus aureus was inactive.

For the compound `CCC(C)/C=C(C)/C=C\C(O)C(C)(O)C(=O)NCC(=O)N[C@H](C(=O)N[C@H](C(=O)N[C@H](C(=O)N[C@H]1C(=O)N[C@H](COC)C(=O)NCC(=O)N[C@@H](C)C(=O)N(C)[C@@H]([C@@H](C)O)C(=O)N[C@H]([C@H](OC)c2ccc(O)cc2)C(=O)N2CCCC[C@H]2C(=O)O[C@@H]1C(C)C)[C@@H](C)[C@@H](C)C(N)=O)[C@@H](C)N)[C@@H](C)O` (stereo not given in full) [PAPUAMIDE A], the IC50 in data set [3] turned out to be 73 nM; in the data set on HCT-116 it was 3500 nM. The Activity entry in data set [5] is given as “Non-toxic”. In addition, the outcome in the data set with Escherichia coli, in the data set on Pseudomonas aeruginosa and with Staphylococcus aureus was inactive.

(Values after ChEMBL document CHEMBL1141334, “Mirabamides A-D, depsipeptides from the sponge Siliquariaspongia mirabilis that inhibit HIV-1 fusion” (J Nat Prod, 2007).)
